The record followed here is ChEMBL document CHEMBL2057074, “Design, synthesis and biological activity of 6-substituted carbamoyl benzimidazoles as new nonpeptidic angiotensin II AT₁ receptor antagonists” (Bioorg Med Chem, 2012).

Structures are written as SMILES. Changes are numbered by the printed parent chain. In brackets after ≈: the same amount, converted by molar mass. Where only a bound is given, the exact number is not on record here.

Data set [1] has as its target T1, Type-1 angiotensin II receptor (Oryctolagus cuniculus, UniProt P34976).
T1 sequence (P34976 whole entry): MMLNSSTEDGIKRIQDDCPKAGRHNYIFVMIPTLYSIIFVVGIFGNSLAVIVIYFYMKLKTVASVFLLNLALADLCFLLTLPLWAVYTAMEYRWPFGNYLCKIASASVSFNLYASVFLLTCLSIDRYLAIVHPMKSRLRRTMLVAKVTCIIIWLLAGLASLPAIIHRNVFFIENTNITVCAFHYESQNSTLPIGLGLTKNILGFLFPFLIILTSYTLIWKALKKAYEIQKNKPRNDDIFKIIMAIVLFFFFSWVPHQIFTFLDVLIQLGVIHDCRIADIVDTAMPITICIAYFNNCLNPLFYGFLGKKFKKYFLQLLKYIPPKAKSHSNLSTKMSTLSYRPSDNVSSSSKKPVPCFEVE
Put plainly: Antagonist activity at AT1 receptor in Japanese white rabbit thoracic aorta assessed as inhibition of […] contraction incubated 30 mins post KCl-induction for 1 hr. Conditions: read-out: pA2 (converted). It counts as functional, tissue-based. The essentials:
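Isolated rabbit aortic strips equilibrated 1 h with washes every 15 min. 67 mM KCl was given first to check tissue sensitivity and set the maximal contractile response. After a 30 min washout, test substances or their vehicles were added and contractile responses recorded.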

Data set [2] deals with T2, Type-1 angiotensin II receptor (Homo sapiens, UniProt P30556).
T2 sequence (P30556 whole entry): T1 sequence (P34976 whole entry) with M2I, A49V, V254I, V270I, H272R, K311R, S349T, V353A
Put plainly: Displacement of [125I]Sar1Ile8-Ang2 from angiotensin AT1 receptor after 180 mins by gamma counting. On the technique in general: Displacement assays read how much labelled ligand stays bound in the presence of the test substance.

Data set [3] in a line: Toxicity against Photobacterium phosphoreum expressing T3 mutation after 15 mins by Microtox assay. It counts as organism-based. In outline: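 Microtox test with luminescent Photobacterium phosphoreum. Samples were incubated with bacteria for 15 min before reading inhibition of bacterial luminescence, testing up to the saturated concentration level. LC50 is the concentration in water inhibiting 50% of the test batch.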

The test system of data set [4] is Rattus norvegicus. Put plainly: Antihypertensive activity in non-fasted spontaneous hypertensive rat assessed as decrease in mean arterial blood pressure at 10 mg/kg, po by tail plethysmography relative to control. It is filed as functional, Artery. The essentials:
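Male SHR aged 19–21 weeks, conscious and unanesthetised, six per group; controls got vehicle at 10 mL/kg. […] Blood pressure and heart rate measured by tail plethysmography after a warming period; data given as means SEM.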

In the case of `CCCc1nc2c(C)cc(C(=O)NCC(C)c3ccccc3)cc2n1Cc1ccc(-c2ccccc2-c2nnn[nH]2)cc1` (stereo not drawn), the Kb in data set [1] was 1.7 nM. In data set [2], the IC50 (commonly the concentration that gives 50% inhibition) was found to be 0.9 nM. Moreover, the LC50 (as a rule, the concentration lethal to half of the exposed cells or organisms) at 0.25 h in data set [3] is more than 100 µg/mL. Moreover, the Activity in data set [4] is on record as more than 30 mmHg.
`CCCc1nc2c(C)cc(-c3nc4ccccc4n3C)cc2n1Cc1ccc(-c2ccccc2C(=O)O)cc1` registered an LC50 at 0.25 h in data set [3] of 100 µg/mL (≈ 194 µM).
For `CCCc1nc2c(C)cc(C(=O)NCCc3ccccc3)cc2n1Cc1ccc(-c2ccccc2-c2nnn[nH]2)cc1`, the Kb in data set [1] is 4.79 nM. The same molecule yielded an IC50 in data set [2] of 1.3 nM. This molecule gave an LC50 at 0.25 h in data set [3] of more than 100 µg/mL.
The like results for `CCCc1nc2c(C)cc(C(=O)NCCc3ccc(OC)c(OC)c3)cc2n1Cc1ccc(-c2ccccc2-c2nnn[nH]2)cc1` were, in that order, 1.82 nM, 3.7 nM and more than 100 µg/mL.
`CCCc1nc2c(C)cc(C(=O)NCCc3ccc(F)cc3)cc2n1Cc1ccc(-c2ccccc2-c2nnn[nH]2)cc1` displayed an IC50 in data set [2] of 209 nM. In addition, the LC50 at 0.25 h in data set [3] came to 60 µg/mL (≈ 105 µM).
In data set [2], `CCCc1nc2c(C)cc(C(=O)NCc3cccc(OC)c3)cc2n1Cc1ccc(-c2ccccc2-c2nnn[nH]2)cc1` displayed an IC50 of 78.3 nM. Further, in data set [3], the LC50 at 0.25 h was more than 100 µg/mL.
The corresponding values for `CCCc1nc2c(C)cc(C(=O)NCc3ccc(OC)c(OC)c3)cc2n1Cc1ccc(-c2ccccc2-c2nnn[nH]2)cc1` are 96.8 nM and more than 100 µg/mL.
Take `CCCCc1nc(Cl)c(CO)n1Cc1ccc(-c2ccccc2-c2nn[nH]n2)cc1` [LOSARTAN]: the LC50 at 0.25 h in data set [3] was 331 µg/mL (≈ 783 µM).
For `CCCc1nc2c(C)cc(C(=O)NCCc3cccc(OC)c3)cc2n1Cc1ccc(-c2ccccc2-c2nnn[nH]2)cc1`, in data set [1], the Kb was 14.8 nM. In data set [2], this molecule had an IC50 of 2.6 nM. Moreover, the LC50 at 0.25 h in data set [3] is more than 100 µg/mL.
In the case of `CCCc1nc2c(C)cc(C(=O)NCCc3cc(OC)ccc3OC)cc2n1Cc1ccc(-c2ccccc2-c2nnn[nH]2)cc1`, the IC50 in data set [2] was 78 nM. In data set [3], the LC50 at 0.25 h is more than 100 µg/mL.
The corresponding values for `CCCc1nc2c(C)cc(C(=O)NCCc3ccc(OC)cc3)cc2n1Cc1ccc(-c2ccccc2-c2nnn[nH]2)cc1` are 22.5 nM and more than 100 µg/mL.
As for `CCCc1nc2c(C)cc(C(=O)NCc3ccccc3)cc2n1Cc1ccc(-c2ccccc2-c2nnn[nH]2)cc1`, the IC50 in data set [2] is 410 nM. Also, the LC50 at 0.25 h in data set [3] stood at 64 µg/mL (≈ 118 µM).
The like results for `CCCc1nc2c(C)cc(C(=O)NCc3ccccc3OC)cc2n1Cc1ccc(-c2ccccc2-c2nnn[nH]2)cc1` were, in that order, 19.7 nM and 66 µg/mL (≈ 115 µM).
In data set [2], `CCCc1nc2c(C)cc(C(=O)NCc3ccc(OC)cc3)cc2n1Cc1ccc(-c2ccccc2-c2nnn[nH]2)cc1` gave a half-inhibitory concentration (IC50) of 119 nM. Also, the LC50 at 0.25 h in data set [3] is more than 100 µg/mL.
The like results for `CCCc1nc2c(C)cc(C(=O)NCCc3ccccc3F)cc2n1Cc1ccc(-c2ccccc2-c2nnn[nH]2)cc1` were, in that order, 37.6 nM and 17 µg/mL (≈ 29.6 µM).
